Experimental data reported in ChEMBL document CHEMBL3244044, “Synthesis and antitumor activity of halogen-substituted 4-(3,3-dimethyl-1-triazeno)quinolines” (J Med Chem, 1978).

Legend:
Mus musculus [1] = experiment: Toxicity in mouse B16 cells allografted mouse at 30 mg/kg, ip qd for 9 days; type: organism-based; design: dose 30 mg/kg, route intraperitoneal; settings: in vivo, 216 h
Outline: (§1)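 Mice bearing B16 melanoma, dosed ip once daily for 9 days from 24 h after tumor implantation. Toxicity is recorded as the average body weight change at the end of drug treatment.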

P388 [2] = experiment: Antitumor activity against mouse P388 cells allografted mouse assessed as host survival at 30 mg/kg, ip qd for 9 days relative to control; type: functional; settings: route intraperitoneal
Outline: (§2)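 NCI protocol: groups of five to ten mice inoculated ip with approximately 10^6 P-388 or L1210 cells. Drug given over a range of dose levels starting 24 h after implantation, once daily for 9 consecutive days. Survival expressed as %T/C = (average survival of treated)/(average survival of control) × 100.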

Mus musculus [3] = experiment: Toxicity in mouse P388 cells allografted mouse at 20 mg/kg, ip qd for 9 days; type: organism-based; design: dose 20 mg/kg, route intraperitoneal; settings: in vivo, 216 h
Outline: (§3)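 NCI protocol. Groups of five to ten mice were inoculated intraperitoneally with about 10^6 tumor cells. Drug was given ip once daily for 9 consecutive days, starting 24 h after tumor implantation, over a range of dose levels. Toxicity was read as the average body weight change at the end of drug treatment.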

P388 [4] = experiment: Antitumor activity against mouse P388 cells allografted mouse assessed as host survival at 20 mg/kg, ip qd for 9 days relative to control; type: functional; settings: route intraperitoneal; outline: as §2
Mus musculus [5] = experiment: Toxicity in mouse B16 cells allografted mouse at 50 mg/kg, ip qd for 9 days; type: organism-based; design: dose 50 mg/kg, route intraperitoneal; settings: in vivo, 216 h; outline: as §1
B16 [6] = experiment: Antitumor activity against mouse B16 cells allografted mouse assessed as host survival at 18 mg/kg, ip qd for 9 days relative to control; type: functional; settings: route intraperitoneal
Outline: (§4)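 B16 melanoma-bearing mice given drug ip once daily for 9 days, starting 24 h after tumor implantation. Read-out is average survival in days, expressed as %T/C = (average survival of treated mice)/(average survival of control mice) × 100.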

Mus musculus [7] = experiment: Toxicity in mouse L1210 cells allografted mouse at 30 mg/kg, ip qd for 9 days; type: organism-based; design: dose 30 mg/kg, route intraperitoneal; settings: in vivo, 216 h
Outline: (§5)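 Groups of five to ten mice were inoculated ip with about 10^6 L1210 cells and dosed once daily for 9 consecutive days beginning 24 h post-implantation. Toxicity was taken as the average body weight change at the end of drug treatment.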

L1210 [8] = experiment: Antitumor activity against mouse L1210 cells allografted mouse assessed as host survival at 40 mg/kg, ip qd for 9 days relative to control; type: functional; settings: route intraperitoneal; outline: as §2
L1210 [9] = experiment: Antitumor activity against mouse L1210 cells allografted mouse assessed as host survival at 30 mg/kg, ip qd for 9 days relative to control; type: functional; settings: route intraperitoneal; outline: as §2
Mus musculus [10] = experiment: Toxicity in mouse P388 cells allografted mouse at 30 mg/kg, ip qd for 9 days; type: organism-based; design: dose 30 mg/kg, route intraperitoneal; settings: in vivo, 216 h; outline: as §3
[11] = Binding affinity to synthetic melanin at 5.8 mg/100 mL after 15 mins by UV-spectroscopic analysis; type: physicochemical; settings: 0.25 h
Outline: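 Synthetic melanin was made from DL-Dopa with tyrosinase in 0.1 M phosphate pH 6.6 at 37 °C for 4 h. Melanin suspension (1.1 mg dry weight) was mixed with phosphate buffer (0.05 M, pH 6.4, 5% Me2SO), water, and 1 mL of drug solution (5.8 mg/100 mL). The mixture was shaken 15 min at room temperature and filtered. Unbound drug in the filtrate was measured by UV against a drug-free blank.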

Mus musculus [12] = experiment: Toxicity in mouse B16 cells allografted mouse at 18 mg/kg, ip qd for 9 days; type: organism-based; design: dose 18 mg/kg, route intraperitoneal; settings: in vivo, 216 h; outline: as §1
Mus musculus [13] = experiment: Toxicity in mouse L1210 cells allografted mouse at 40 mg/kg, ip qd for 9 days; type: organism-based; design: dose 40 mg/kg, route intraperitoneal; settings: in vivo, 216 h; outline: as §5
B16 [14] = experiment: Antitumor activity against mouse B16 cells allografted mouse assessed as host survival at 50 mg/kg, ip qd for 9 days relative to control; type: functional; settings: route intraperitoneal; outline: as §4
B16 [15] = experiment: Antitumor activity against mouse B16 cells allografted mouse assessed as host survival at 30 mg/kg, ip qd for 9 days relative to control; type: functional; settings: route intraperitoneal; outline: as §4
L1210 [16] = experiment: Antitumor activity against mouse L1210 cells allografted mouse assessed as host survival at 60 mg/kg, ip qd for 9 days relative to control; type: functional; settings: route intraperitoneal; outline: as §2
Mus musculus [17] = experiment: Toxicity in mouse P388 cells allografted mouse at 60 mg/kg, ip qd for 9 days; type: organism-based; design: dose 60 mg/kg, route intraperitoneal; settings: in vivo, 216 h; outline: as §3
Mus musculus [18] = experiment: Toxicity in mouse L1210 cells allografted mouse at 50 mg/kg, ip qd for 9 days; type: organism-based; design: dose 50 mg/kg, route intraperitoneal; settings: in vivo, 216 h; outline: as §5
P388 [19] = experiment: Antitumor activity against mouse P388 cells allografted mouse assessed as host survival at 60 mg/kg, ip qd for 9 days relative to control; type: functional; settings: route intraperitoneal; outline: as §2
P388 [20] = experiment: Antitumor activity against mouse P388 cells allografted mouse assessed as host survival at 40 mg/kg, ip qd for 9 days relative to control; type: functional; settings: route intraperitoneal; outline: as §2
L1210 [21] = experiment: Antitumor activity against mouse L1210 cells allografted mouse assessed as host survival at 50 mg/kg, ip qd for 9 days relative to control; type: functional; settings: route intraperitoneal; outline: as §2
Mus musculus [22] = experiment: Toxicity in mouse L1210 cells allografted mouse at 60 mg/kg, ip qd for 9 days; type: organism-based; design: dose 60 mg/kg, route intraperitoneal; settings: in vivo, 216 h; outline: as §5
Mus musculus [23] = experiment: Toxicity in mouse P388 cells allografted mouse at 40 mg/kg, ip qd for 9 days; type: organism-based; design: dose 40 mg/kg, route intraperitoneal; settings: in vivo, 216 h; outline: as §3
Mus musculus [24] = experiment: Toxicity in mouse B16 cells allografted mouse at 70 mg/kg, ip qd for 9 days; type: organism-based; design: dose 70 mg/kg, route intraperitoneal; settings: in vivo, 216 h; outline: as §1
B16 [25] = experiment: Antitumor activity against mouse B16 cells allografted mouse assessed as host survival at 116.7 mg/kg, ip qd for 9 days relative to control; type: functional; settings: route intraperitoneal; outline: as §4
L1210 [26] = experiment: Antitumor activity against mouse L1210 cells allografted mouse assessed as host survival at 70 mg/kg, ip qd for 9 days relative to control; type: functional; settings: route intraperitoneal; outline: as §2
Mus musculus [27] = experiment: Toxicity in mouse B16 cells allografted mouse at 116.7 mg/kg, ip qd for 9 days; type: organism-based; design: dose 116.7 mg/kg, route intraperitoneal; settings: in vivo, 216 h; outline: as §1
Mus musculus [28] = experiment: Toxicity in mouse P388 cells allografted mouse at 80 mg/kg, ip qd for 9 days; type: organism-based; design: dose 80 mg/kg, route intraperitoneal; settings: in vivo, 216 h; outline: as §3
Mus musculus [29] = experiment: Toxicity in mouse L1210 cells allografted mouse at 90 mg/kg, ip qd for 9 days; type: organism-based; design: dose 90 mg/kg, route intraperitoneal; settings: in vivo, 216 h; outline: as §3
B16 [30] = experiment: Antitumor activity against mouse B16 cells allografted mouse assessed as host survival at 70 mg/kg, ip qd for 9 days relative to control; type: functional; settings: route intraperitoneal; outline: as §4
P388 [31] = experiment: Antitumor activity against mouse P388 cells allografted mouse assessed as host survival at 90 mg/kg, ip qd for 9 days relative to control; type: functional; settings: route intraperitoneal; outline: as §2
Mus musculus [32] = experiment: Toxicity in mouse B16 cells allografted mouse at 42 mg/kg, ip qd for 9 days; type: organism-based; design: dose 42 mg/kg, route intraperitoneal; settings: in vivo, 216 h; outline: as §1
L1210 [33] = experiment: Antitumor activity against mouse L1210 cells allografted mouse assessed as host survival at 90 mg/kg, ip qd for 9 days relative to control; type: functional; settings: route intraperitoneal; outline: as §2
Mus musculus [34] = experiment: Toxicity in mouse P388 cells allografted mouse at 90 mg/kg, ip qd for 9 days; type: organism-based; design: dose 90 mg/kg, route intraperitoneal; settings: in vivo, 216 h; outline: as §3
P388 [35] = experiment: Antitumor activity against mouse P388 cells allografted mouse assessed as host survival at 80 mg/kg, ip qd for 9 days relative to control; type: functional; settings: route intraperitoneal; outline: as §2
B16 [36] = experiment: Antitumor activity against mouse B16 cells allografted mouse assessed as host survival at 42 mg/kg, ip qd for 9 days relative to control; type: functional; settings: route intraperitoneal; outline: as §4
Mus musculus [37] = experiment: Toxicity in mouse P388 cells allografted mouse at 70 mg/kg, ip qd for 9 days; type: organism-based; design: dose 70 mg/kg, route intraperitoneal; settings: in vivo, 216 h; outline: as §3
L1210 [38] = experiment: Antitumor activity against mouse L1210 cells allografted mouse assessed as host survival at 80 mg/kg, ip qd for 9 days relative to control; type: functional; settings: route intraperitoneal; outline: as §2
P388 [39] = experiment: Antitumor activity against mouse P388 cells allografted mouse assessed as host survival at 70 mg/kg, ip qd for 9 days relative to control; type: functional; settings: route intraperitoneal; outline: as §2
Mus musculus [40] = experiment: Toxicity in mouse L1210 cells allografted mouse at 80 mg/kg, ip qd for 9 days; type: organism-based; design: dose 80 mg/kg, route intraperitoneal; settings: in vivo, 216 h; outline: as §3
Mus musculus [41] = experiment: Toxicity in mouse L1210 cells allografted mouse at 70 mg/kg, ip qd for 9 days; type: organism-based; design: dose 70 mg/kg, route intraperitoneal; settings: in vivo, 216 h; outline: as §5

## CN(C)/N=N\c1ccnc2c(Cl)cccc12
Mus musculus [1]
  Activity: -2.9%
P388 [2]
  T/C: 167%
Mus musculus [3]
  Activity: -2.1%
P388 [4]
  T/C: 172%
Mus musculus [5]
  Activity: -3.9%
B16 [6]
  Survival: 21.6 days
  T/C: 103%
Mus musculus [7]
  Activity: 0%
L1210 [8]
  T/C: 155%
L1210 [9]
  T/C: 165%
Mus musculus [10]
  Activity: -15%
[11]
  Activity: 56.4%
Mus musculus [12]
  Activity: -0.3%
Mus musculus [13]
  Activity: -4.9%
B16 [14]
  Survival: 20.8 days
  T/C: 99%
B16 [15]
  Survival: 21.3 days
  T/C: 101%

## CN(C)/N=N\c1ccnc2cc(I)ccc12
Mus musculus [3]
  Activity: 10.8%
L1210 [16]
  T/C: 131%
P388 [4]
  T/C: 117%
Mus musculus [17]
  Activity: -5.2%
Mus musculus [18]
  Activity: 4.9%
P388 [19]
  T/C: 127%
P388 [20]
  T/C: 130%
L1210 [21]
  T/C: 107%
Mus musculus [22]
  Activity: 2.9%
Mus musculus [23]
  Activity: 5.7%

## CN(C)/N=N\c1ccnc2c(I)cccc12
Mus musculus [24]
  Activity: -1.5%
B16 [25]
  Survival: 19.3 days
  T/C: 92%
L1210 [26]
  T/C: 127%
Mus musculus [27]
  Activity: -4.6%
Mus musculus [28]
  Activity: -2.4%
Mus musculus [29]
  Activity: -7%
B16 [30]
  Survival: 20.8 days
  T/C: 99%
P388 [31]
  T/C: 116%
Mus musculus [32]
  Activity: -1.3%
L1210 [33]
  T/C: 139%
Mus musculus [34]
  Activity: -1.6%
P388 [35]
  T/C: 120%
B16 [36]
  Survival: 20 days
  T/C: 97%
Mus musculus [37]
  Activity: 8.2%
L1210 [38]
  T/C: 129%
P388 [39]
  T/C: 120%
Mus musculus [40]
  Activity: -6.9%
Mus musculus [41]
  Activity: 7.7%
